How the values were obtained:
BMDM = assay: Inhibition of osteoclastogenesis in RANKL and M-CSF-stimulated mouse BMDM cells after 4 days by TRAP assay; format: functional, cell-based
Outline: (§1)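 Mouse femur/tibia marrow cells grown 3 days at 37 °C in R-MEM/10% FBS with M-CSF 100 ng/mL to give BMMs, lifted with trypsin/EDTA. They were then differentiated with M-CSF 20 ng/mL and RANKL 100 ng/mL plus compound, with medium changed every 2 days. At day 4, TRAP staining was done and TRAP-positive multinucleated cells per well were counted relative to DMSO control.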

[1] = Inhibition of osteoclastogenesis in RANKL and M-CSF-stimulated mouse BMDM cells at 200 uM after 4 days by TRAP assay; format: functional; conditions: 96 h; outline: as §1
[2] = Cytotoxicity against RANKL and M-CSF-stimulated mouse BMDM cells at 100 to 200 uM after 72 hrs by MTS-cell titer assay; format: cell-based
Outline: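 Bone marrow macrophages from femora and tibia of 6-8 week old mice, expanded 3 days in R-MEM/10% FBS with M-CSF 100 ng/mL, then trypsin/EDTA-lifted. Cells exposed to compound alongside recombinant M-CSF 20 ng/mL plus RANKL 100 ng/mL for 72 h at 37 °C. Percent survival read by MTS (CellTiter 96 Aqueous) against DMSO-treated control.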

Row | SMILES | Activity (BMDM) | inhibition at 200 µM [1] [%] | Activity [2]
1 | CCCCC/C=C\C/C=C\CCCCCCCC(=O)OC[C@@H](O)CO[C@H]1O[C@H](CS(=O)(=O)O)[C@@H](O)[C@H](O)[C@H]1O | Dose-dependent effect | 97 | 
2 | CC1=CC(=O)CC(C)(C)[C@@]1(O)/C=C/[C@H](C)O[C@@H]1O[C@H](CO)[C@@H](O)[C@H](O)[C@H]1O [6S,9S-ROSEOSIDE] | Dose-dependent effect | 75 | Non-toxic
3 | CO[C@@H]1C[C@](O)(CO[C@@H]2O[C@H](CO)[C@@H](OC(=O)/C=C/c3ccc(O)c(O)c3)[C@H](O)[C@H]2O)[C@H](OC)O1 [CIBOTIUMBAROSIDE B] | Dose-dependent effect | 73 | Non-toxic
